According to ChEMBL document CHEMBL1122273, “5-sulfamoylorthanilic acids, a sulfonamide series with salidiuretic activity” (J Med Chem, 1983):
Active and inactive are the calls of the source. The calls are words filed in the database; no cut-off is given here.

Columns and labels:
Rattus norvegicus [1] = species: Rattus norvegicus; assay: Diuretic activity in the rats, determined by a modified Lipschitz test; assay type: functional, Urine
Procedure, shortened: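 Modified Lipschitz test: rats deprived of water 24 h, grouped in threes of similar weight in diuresis funnels. Oral dose of 50 mg/kg, suspended in 2% starch solution, by stomach tube.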

Rattus norvegicus [2] = species: Rattus norvegicus; assay: Saluretic activity in the rat measured as concentration of chloride in urine; assay type: functional
Procedure, shortened: (§1)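 Rats deprived of food 24 h, water ad libitum, dosed 50 mg/kg by stomach tube as suspension in 2% starch, no extra water load. Groups of three in diuresis funnels; urine over first 5 h collected. Na⁺ and K⁺ by flame photometry, Cl⁻ argentometrically; expressed as mequiv/kg.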

Canis familiaris [3] = assay: Saluretic activity in the dog measured as concentration of Cl - in urinary excretion (2 animals/dose) at (dose 1.56 mg/Kg, po); assay type: functional, Canis lupus familiaris, Urine
Procedure, shortened: (§2)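 Male beagles trained to the procedures, food withdrawn 24 h before, tap water ad libitum. Bladder emptied by catheter, then 20 mL/kg tap water by stomach tube, plus 4 mL/kg orally at each hourly catheterization up to 8 h. The first 2 h of urine served as control. Compound given orally after the second catheterization. Urine from 1–6 h post-dose pooled; Na⁺ and K⁺ by flame photometry, Cl⁻ argentometrically, in mequiv/kg.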

Canis familiaris [4] = assay: Diuretic activity in the dog (2 animals/dose) at (dose 1.56 mg/Kg), when administered perorally; assay type: functional, Canis lupus familiaris, Urine
Procedure, shortened: (§3)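 Trained male beagles, fasted 24 h with tap water ad libitum. Bladder emptied by catheter, then 20 mL/kg tap water by stomach tube, with 4 mL/kg water at each hourly catheterization up to 8 h. The first 2 h of urine served as control. Oral dosing came after the second catheterization, and 1–6 h urine was pooled. Na⁺ and K⁺ were measured by flame photometry, Cl⁻ argentometrically, in mequiv/kg.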

[5] = It is the ratio, measured as saluretic activity in the dog as concentration of Na+ in urinary excretion (dose 1.56 mg/Kg, po) to that of K; assay type: functional, Urine; procedure, shortened: as §3
Rattus norvegicus [6] = species: Rattus norvegicus; assay: Saluretic activity in the rat measured as concentration of K+ in urine; assay type: functional; procedure, shortened: as §1
Canis familiaris [7] = assay: Saluretic activity in the dog measured as concentration of K+ in urinary excretion (2 animals/dose) at (dose 1.56 mg/Kg, po); assay type: functional, Canis lupus familiaris, Urine
Procedure, shortened: (§4)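 Male beagles trained to rest on a table and to accept stomach tube and catheter. Food withdrawn 24 h before, tap water ad libitum. Bladder emptied by catheter, then 20 mL/kg tap water by stomach tube. Catheterized hourly up to 8 h with 4 mL/kg water orally each time; first 2 h urine served as control. Oral dosing after second catheterization. Pooled 1–6 h urine; Na⁺/K⁺ by flame photometry, Cl⁻ argentometrically.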

Rattus norvegicus [8] = species: Rattus norvegicus; assay: Saluretic activity in the rat measured as concentration of Na+ in urine; assay type: functional; procedure, shortened: as §1
[9] = It is the ratio, measured as saluretic activity in the dog as concentration of Cl- in urinary excretion (dose mg/Kg, po) to that of (Na+)+(K+); assay type: functional, Urine; procedure, shortened: as §3
Canis familiaris [10] = assay: Saluretic activity in the dog measured as concentration of Na+ in urinary excretion (2 animals/dose) at (dose 1.56 mg/Kg, po); assay type: functional, Canis lupus familiaris, Urine; procedure, shortened: as §4
[11] = It is the ratio, measured as saluretic activity in the dog as concentration of Cl- in urinary excretion (dose 1.56 mg/Kg, po) to that of (Na+)+(K+); assay type: functional, Urine; procedure, shortened: as §3
Canis familiaris [12] = assay: Sailuric activity in the dog measured as concentration of K+ in urinary excretion (2 animals/dose) at (dose 1.56 mg/Kg, po); assay type: functional, Canis lupus familiaris, Urine; procedure, shortened: as §2
[13] = It is the ratio, measured as saluretic activity in the dog as concentration of Na+ in urinary excretion (dose 1.56mg/Kg, po) to that of K; assay type: functional, Urine; procedure, shortened: as §3
Canis familiaris [14] = assay: Sailuric activity in the dog measured as concentration of Cl - in urinary excretion (2 animals/dose) at (dose 1.56 mg/Kg, po); assay type: functional, Canis lupus familiaris, Urine; procedure, shortened: as §2
Canis familiaris [15] = assay: Sailuric activity in the dog measured as concentration of Na+ in urinary excretion (2 animals/dose) at (dose 1.56 mg/Kg, po); assay type: functional, Canis lupus familiaris, Urine; procedure, shortened: as §2
Canis familiaris [16] = assay: Diuretic activity in the dog (2 animals/dose) at (dose 12.5 mg/Kg), when administered perorally; assay type: functional, Canis lupus familiaris, Urine; procedure, shortened: as §3
Canis familiaris [17] = assay: Saluretic activity in the dog measured as concentration of K+ in urinary excretion (2 animals/dose) at (dose 1.56 mg/Kg, perorally); assay type: functional, Canis lupus familiaris, Urine; procedure, shortened: as §2
Canis familiaris [18] = assay: Saluretic activity in the dog measured as concentration of Cl - in urinary excretion (2 animals/dose) at (dose 12.5 mg/Kg, perorally); assay type: functional, Canis lupus familiaris, Urine; procedure, shortened: as §2
Rattus norvegicus [19] = assay: Salidiuretic activity on the basis of the 50 mg/kg perorally rat assay; NA means inactive; conditions: Urine
Canis familiaris [20] = assay: Saluretic activity in the dog measured as concentration of Na+ in urinary excretion (2 animals/dose) at (dose 1.56 mg/Kg, perorally); assay type: functional, Canis lupus familiaris, Urine; procedure, shortened: as §4
Canis familiaris [21] = assay: Salidiuretic activity on the basis of the 1.56 mg/Kg perorally dog assay; compound was found to be highly active; assay type: functional, organism-based; conditions: Canis lupus familiaris; Urine
[22] = It is the ratio, measured as saluretic activity in the dog as concentration of Cl- in urinary excretion (dose 1.56 mg/Kg, perorally) to that of (Na+)+(K+); assay type: functional, Urine; procedure, shortened: as §3
Canis familiaris [23] = assay: Saluretic activity in the dog measured as concentration of Na+ in urinary excretion (2 animals/dose) at (dose 12.5 mg/Kg, perorally); assay type: functional, Canis lupus familiaris, Urine; procedure, shortened: as §4
Canis familiaris [24] = assay: Saluretic activity in the dog measured as concentration of Cl - in urinary excretion (2 animals/dose) at (dose 1.56 mg/Kg, perorally); assay type: functional, Canis lupus familiaris, Urine; procedure, shortened: as §2
[25] = It is the ratio, measured as saluretic activity in the dog as concentration of Na+ in urinary excretion (dose 12.5 mg/Kg, perorally) to that of K; assay type: functional, Urine; procedure, shortened: as §3
[26] = It is the ratio, measured as saluretic activity in the dog as concentration of Cl- in urinary excretion (dose 12.5 mg/Kg, perorally) to that of (Na++K+); assay type: functional, Urine; procedure, shortened: as §3
[27] = It is the ratio, measured as saluretic activity in the dog as concentration of Na+ in urinary excretion (dose 1.56 mg/Kg, perorally) to that of K; assay type: functional, Urine; procedure, shortened: as §3
Canis familiaris [28] = assay: Saluretic activity in the dog measured as concentration of K+ in urinary excretion (2 animals/dose) at (dose 12.5 mg/Kg, perorally); assay type: functional, Canis lupus familiaris, Urine; procedure, shortened: as §4
[29] = It is the ratio, measured as saluretic activity in the dog as concentration of Cl- in urinary excretion (dose 12.5 mg/Kg, po) to that of (Na++K+); assay type: functional, Urine; procedure, shortened: as §3
Canis familiaris [30] = assay: Saluretic activity in the dog measured as concentration of K+ in urinary excretion (2 animals/dose) at (dose 12.5 mg/Kg, po); assay type: functional, Canis lupus familiaris, Urine; procedure, shortened: as §4
[31] = It is the ratio, measured as saluretic activity in the dog as concentration of Na+ in urinary excretion (dose 12.5 mg/Kg, po) to that of K; assay type: functional, Urine; procedure, shortened: as §3
Canis familiaris [32] = assay: Saluretic activity in the dog measured as concentration of Cl - in urinary excretion (2 animals/dose) at (dose 12.5 mg/Kg, po); assay type: functional, Canis lupus familiaris, Urine; procedure, shortened: as §2
Canis familiaris [33] = assay: Saluretic activity in the dog measured as concentration of Na+ in urinary excretion (2 animals/dose) at (dose 12.5 mg/Kg, po); assay type: functional, Canis lupus familiaris, Urine; procedure, shortened: as §4
[34] = It is the ratio, measured as saluretic activity in the dog as concentration of Na+ in urinary excretion(dose 1.56 mg/kg, p.o.) to that of K; assay type: functional, Urine; conditions: route oral; procedure, shortened: as §3

Row | SMILES | Diuretic activity (Rattus norvegicus [1]) | Saluretic activity (Rattus norvegicus [2]) | Saldiuretic activity (Canis familiaris [3]) | Diuretic activity (Canis familiaris [4]) | Saluretic activity (Rattus norvegicus [6]) | Saluretic activity (Canis familiaris [7]) | Saluretic activity (Rattus norvegicus [8]) | Saluretic activity (Canis familiaris [10]) | Ratio [11] | Diuretic activity (Canis familiaris [16]) | also measured
1 | NS(=O)(=O)c1cc(S(=O)(=O)[O-])c(NCc2ccco2)cc1[S+]([O-])C1CCCCC1.[Na+] (centres undefined) | 1.2 mL/kg | 1.7 m equiv 5hr-1 kg-1 | 1.27 m equiv 6hr-1 kg-1 | 48.4 ml kg-1 6hr-1 | 1.4 m equiv 5hr-1 kg-1 | 0.33 m equiv 6hr-1 kg-1 | 1.3 m equiv 5hr-1 kg-1 | 0.59 m equiv 6hr-1 kg-1 | – | – | Ratio [5]: 1.8; Ratio [9]: 1.4
2 | NS(=O)(=O)c1cc(S(=O)(=O)[O-])c(NCc2ccco2)cc1S(=O)(=O)C1CCCC1.[Na+] | 4.3 mL/kg | 9.5 m equiv 5hr-1 kg-1 | – | 58 ml kg-1 6hr-1 | 2 m equiv 5hr-1 kg-1 | – | 8 m equiv 5hr-1 kg-1 | – | 1 | – | Saldiuretic activity (Canis familiaris [12]): 1.02 m equiv 6hr-1 kg-1; Ratio [13]: 4.2; Saldiuretic activity (Canis familiaris [14]): 5.26 m equiv 6hr-1 kg-1; Saluretic activity (Canis familiaris [15]): 4.24 m equiv 6hr-1 kg-1
3 | NS(=O)(=O)c1cc(S(=O)(=O)[O-])c(NCc2cccs2)cc1Oc1ccccc1.[K+] | 0.8 mL/kg | 0.6 m equiv 5hr-1 kg-1 | – | 58 ml kg-1 6hr-1 | 0.4 m equiv 5hr-1 kg-1 | – | 0.8 m equiv 5hr-1 kg-1 | – | – | 78 ml kg-1 6hr-1 | Saluretic activity (Canis familiaris [17]): 1.03 m equiv 6hr-1 kg-1; Saldiuretic activity (Canis familiaris [18]): 7.84 m equiv 6hr-1 kg-1; Diuretic activity (Rattus norvegicus [19]): inactive; Saluretic activity (Canis familiaris [20]): 3.73 m equiv 6hr-1 kg-1; Saldiuretic activity (Canis familiaris [21]): Active; Ratio [22]: 0.95; Saluretic activity (Canis familiaris [23]): 6.89 m equiv 6hr-1 kg-1; Saldiuretic activity (Canis familiaris [24]): 4.45 m equiv 6hr-1 kg-1; Ratio [25]: 4.7; Ratio [26]: 0.95; Ratio [27]: 3.6; Saldiuretic activity (Canis familiaris [28]): 1.47 m equiv 6hr-1 kg-1
4 | NS(=O)(=O)c1cc(S(=O)(=O)[O-])c(NCc2ccco2)cc1S(=O)(=O)c1ccccc1.[K+] | 3.6 mL/kg | 9.8 m equiv 5hr-1 kg-1 | 1.09 m equiv 6hr-1 kg-1 | 35.3 ml kg-1 6hr-1 | 2.6 m equiv 5hr-1 kg-1 | 0.25 m equiv 6hr-1 kg-1 | 7.1 m equiv 5hr-1 kg-1 | 0.49 m equiv 6hr-1 kg-1 | 1.5 | 59.7 ml kg-1 6hr-1 | Ratio [29]: 1.1; Saluretic activity (Canis familiaris [30]): 0.93 m equiv 6hr-1 kg-1; Ratio [31]: 4.3; Saldiuretic activity (Canis familiaris [32]): 5.28 m equiv 6hr-1 kg-1; Saluretic activity (Canis familiaris [33]): 4 m equiv 6hr-1 kg-1; Ratio [34]: 2
